# Bioassay records from PubChem BioAssay.
# Granule exo inh – lytic granule exocytosis inhibition; actives 0.66% (n = 360,000); inhibition, % at 10 µM; TALL-104 LAMP-1 surface exposure, flow cytometry; cells stimulated with thapsigargin and PMA;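 active = inhibition above about 55%, limit read from the data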
# ARFGAP1 inh – inhibits rat ARF GTPase activating protein 1; Q62848; Arfgap1-stimulated ARF1 GTP hydrolysis, GDP FP detection; inhibition, % at 16.5 µM; actives 0.26% (n = 360,000);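 active = inhibition above a per-plate limit, mean inhibition of low control wells plus 3 SD, cut at about 25% in these data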;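 note: 0% = DMSO wells with enzyme and 100% = wells lacking Arfgap1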
#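 Assay system: Rat Arfgap1 GAP domain (His6, aa 1-136), purified enzyme | Buffer or medium: HEPES 25 mM pH 7.5, NaCl 150 mM, MgCl2, DTT | Schedule: GTP hydrolysis reaction 2 h at 25 °C | Signal: FP of antibody-bound GDP Alexa 633 tracer, ex 620/em 688 nm | Measure: Percent inhibition of Arfgap1-stimulated GTP hydrolysis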
# CendR NRP1 mod – modulators of CendR peptide binding to human neuropilin-1 | actives 0.85% (n = 360,000) | O14786 | FAM-RPARPAR peptide binding to NRP-1, fluorescence polarization | inhibition, % at 25 µM;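 active = inhibition or corrected inhibition above about 18%, plus a signal ratio from 0.5 to 1.5, limit read from the data, passing the limit was not always enough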
# ASAP1 inh – ASAP1 ArfGAP inhibition; Q9ULH1; ASAP1-stimulated ARF1 GTP hydrolysis, GDP FP detection; inhibition, % at 16.5 µM; actives 0.19% (n = 360,000); AID 624377; in the data active = inhibition above about 25%;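 note: 0% = vehicle with enzyme and substrate and 100% = no enzyme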
# V-ATPase pH – regulators of yeast V-ATPase proton transport | S. cerevisiae, pHLuorin cytosolic pH fluorescence | response, % at 10 µM | actives 0.37% (n = 350,000); in the data active = response mostly above about 7.3%, no sharp cut-off; inactive = mostly below about 5.4%; note: actives read high
# Active calls of the source: *; x = no result shown. In the library only some 2.2% were active in any assay of this set; here they are far more common.
SMILES,Granule exo inh,ARFGAP1 inh,CendR NRP1 mod,ASAP1 inh,V-ATPase pH
O=C1c2cc(Cl)ccc2OC2(CCNCC2)C12CC(c1ccc(Cl)cc1)=NO2 (configuration not stated),4,x,25*,x,3
CC(CCc1ccccc1)NC(=O)CNC(=O)c1cccs1 (configuration not stated),7,-10,28*,3,-1
CC(=O)c1cn(CC(=O)NCC2CCCO2)c2ccccc12 (configuration not stated),1,0,20*,-11,-2
CCOC(=O)CCC(NC(=O)CCCC(=O)NC(CCC(=O)OCC)C(=O)OCC)C(=O)OCC (configuration not stated),-1,9,22*,3,1
Cc1ccc(S(=O)(=O)Nc2cc(-c3nn(C)c(=O)c4ccccc34)ccc2N2CCOCC2)cc1,8,2,-11,1,-3
CCN1C(=O)[C@H]2[C@@H](c3ccc(C)cc3)N3C(=O)N(c4cccc(Br)c4)C(=O)[C@@]3(Cc3ccccc3)[C@H]2C1=O,-6,-3,-2,10,13*
O=C(O)c1ccccc1NN=Cc1ccccc1,60*,-10,-7,-9,5
Cc1ccc(Cl)cc1N1CCN(C(=O)C(C)n2ncn3cccc3c2=O)CC1 (configuration not stated),-2,-1,-8,-6,3
N#Cc1c(N(CCO)CCO)nc(N)c2c(N)nc3c(c12)CC(=O)N3CC1CCCO1 (configuration not stated),-2,-1,10,13,1
O=Cc1cc(N=Nc2ccccc2Cl)ccc1O,62*,-19,-15,-23,-2
CC(=O)OCC(=O)C1(O)CCC2C3CC(C)C4=CC(=O)C=CC4(C)C3=CCC21C (configuration not stated),-1,-7,19*,-5,1
CC(=O)Nc1ccc(NC(=O)C2CCCN(C(=O)c3ccc(Cl)cc3)C2)cc1 (configuration not stated),1,8,3,3,-2
CCn1c(=O)n(CC)c2cc(N3CCCC3)c(NC(=O)c3ccccc3F)cc21,3,5,6,3,1
Cc1c(NC(=O)c2c(O)c3ccccc3n(C)c2=O)c(=O)n(-c2ccccc2)n1C,15,2,32*,14,-2
CCN(CCOC(=O)Nc1ccc(Cl)cc1)C(=O)Nc1ccc(Cl)cc1,x,4,x,16,x
O=C(O)CS(=O)(=O)c1ccc(C(F)(F)F)cn1,-1,10,36*,9,2
COC(=O)c1ccc(-c2cccc(CN3CCN(c4ncc(Cc5ccccc5)cn4)CC3)c2)cc1,x,5,x,-8,x
CCOC(=O)C(=CNc1ccc(O)c(C(=O)OC)c1)C(=O)OCC,12,3,25*,-2,0
Cc1nc2ccccc2n1CCC(=O)O,-1,10,33*,11,3
COc1cccc(OC)c1C(=O)Nc1ccc(NC(=O)c2ccco2)cc1,1,9,4,9,2
Cc1ccc(S(=O)(=O)/N=C2\C=C(Nc3cccc(C(=O)O)c3)C(=O)c3ccccc32)cc1,27,1,45*,10,-93
Cc1[nH]nc(N=CC2=C(O)CC(C)(C)CC2=O)c1-c1ccc(Cl)cc1,-3,-1,8,14,0
COc1c2ccc(C(=O)NCc3cc(C(F)(F)F)cc(C(F)(F)F)c3)cc2nn1C,-9,7,28*,-8,-4
CCOc1cc(/C=C2\CCC/C(=C\c3cc(Cl)c(O)c(OCC)c3)C2=O)cc(Cl)c1O,82*,15,-26,-12,-1
Cc1nc(SCC(=O)Nc2c(C)n(C)n(-c3ccccc3)c2=O)nc(C)c1C,2,-16,1,-3,5
SMILES,Granule exo inh,ARFGAP1 inh,CendR NRP1 mod,ASAP1 inh,V-ATPase pH
CCN(CC)C(=O)c1ncn2c1C(=O)NC[C@H]2C,x,0,x,1,x
COc1ccc2[nH]c(C)c(CN3CCCCC3)c(=O)c2c1,-5,20,32*,-12,3
Nc1nonc1-n1nnc(C(=O)N/N=C/c2cccnc2)c1CSc1ccc(Cl)cc1,62*,-9,-6,-13,5
COCc1cc(N2CCN(C(=O)OC(C)(C)C)C[C@H]2C)ccc1N1C[C@@H](C)O[C@@H](C)C1,x,-5,x,-4,x
COC(=O)C1=C(C)N(Cc2ccccc2C(F)(F)F)C(=NCc2ccc3c(c2)OCO3)NC1c1cccc(C(F)(F)F)c1 (configuration not stated),x,6,x,7,x
COCCN(Cc1nc2ccccc2c(=O)[nH]1)C(=O)COc1ccccc1-c1ccccc1,8,-2,-6,5,-2
O=C(/C(=C/c1cccnc1)n1ccnc1)c1ccc(Cl)cc1Cl,96*,4,5,13,-3
